Experimental findings from ChEMBL document CHEMBL1687765, “NagZ inactivation prevents and reverts beta-lactam resistance, driven by AmpD and PBP 4 mutations, in Pseudomonas aeruginosa” (2010) are described below.

What all share (type): functional
Experiment [1] relates to Pseudomonas aeruginosa. As to the kind of experiment: Antimicrobial activity against ampR::lox gene-deficient Pseudomonas aeruginosa PAO1 by Etest method. Summed up: (§1)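 MICs read from Etest strips on Mueller-Hinton agar per manufacturer's instructions; agents ceftazidime, cefepime, aztreonam, piperacillin, piperacillin-tazobactam, imipenem and meropenem.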
For experiment [2], the system named is Pseudomonas aeruginosa. Nature of the experiment: Antimicrobial activity against ampD::lox and nagZ::lox gene-deficient Pseudomonas aeruginosa PAO1 by Etest method. Summed up: as §1
Experiment [3] relates to Pseudomonas aeruginosa. As to the kind of experiment: Antimicrobial activity against dacB::lox and nagZ::lox gene-deficient Pseudomonas aeruginosa PAO1 by Etest method. Summed up:
as §1

Experiment [4] deals with Pseudomonas aeruginosa. Nature of the experiment: Antimicrobial activity against Pseudomonas aeruginosa PAO1 by Etest method. A digest of the protocol:
as §1

Experiment [5] concerns Pseudomonas aeruginosa. Nature of the experiment: Antimicrobial activity against ampD::lox, ampDh2::lox,ampDh3::lox and nagZ::lox gene-deficient Pseudomonas aeruginosa PAO1 by Etest method. Summed up:
as §1

The subject of experiment [6] is Pseudomonas aeruginosa. Nature of the experiment: Antimicrobial activity against ampD::lox gene-deficient Pseudomonas aeruginosa PAO1 by Etest method. A digest of the protocol:
as §1

Experiment [7] deals with Pseudomonas aeruginosa. As to the kind of experiment: Antimicrobial activity against dacB::lox gene-deficient Pseudomonas aeruginosa PAO1 by Etest method. Summed up: as §1
Experiment [8] has as its system Pseudomonas aeruginosa. Nature of the experiment: Antimicrobial activity against ampC::lox gene-deficient Pseudomonas aeruginosa PAO1 by Etest method. Summed up: as §1
The subject of experiment [9] is Pseudomonas aeruginosa. Nature of the experiment: Antimicrobial activity against ampD::lox, ampDh2::lox and ampDh3::lox gene-deficient Pseudomonas aeruginosa PAO1 by Etest method. Summed up:
(§2)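 Etest strips on Mueller-Hinton agar, read per manufacturer's recommendations; P. aeruginosa PAO1 triple mutant deficient in ampD, ampDh2 and ampDh3 (lox deletions). Agents tested by Etest: ceftazidime, cefepime, aztreonam, piperacillin, piperacillin-tazobactam, imipenem, meropenem.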

The subject of experiment [10] is Pseudomonas aeruginosa. As to the kind of experiment: Antimicrobial activity against ampD::lox and nagZ::lox gene-deficient Pseudomonas aeruginosa PAO1 harboring dacB gene by Etest method. Summed up:
as §1

In experiment [11] the test system is Pseudomonas aeruginosa. As to the kind of experiment: Antimicrobial activity against nagZ::lox gene-deficient Pseudomonas aeruginosa PAO1 by Etest method. Summed up:
as §1

For experiment [12], the system named is Pseudomonas aeruginosa. Nature of the experiment: Antimicrobial activity against ampD::lox gene-deficient Pseudomonas aeruginosa PAO1 harboring dacB gene by Etest method. A digest of the protocol:
as §1

Experiment [13] relates to Pseudomonas aeruginosa. As to the kind of experiment: Antimicrobial activity against Pseudomonas aeruginosa PAO1 by broth microdilution method in presence of 5 mM NagZ inhibitor PUGNAc. A digest of the protocol:
(§3)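 Broth microdilution MICs of ceftazidime, aztreonam and piperacillin in 100 μl cation-adjusted Mueller-Hinton broth, with or without NagZ inhibitor PUGNAc at 0.5 mM or 5 mM; measurements in triplicate.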

The test system of experiment [14] is Pseudomonas aeruginosa. As to the kind of experiment: Antimicrobial activity against dacB::lox gene-deficient Pseudomonas aeruginosa PAO1 by broth microdilution method in presence of 0.5 mM NagZ inhibitor PUGNAc. Summed up: as §3
Experiment [15] has as its system Pseudomonas aeruginosa. As to the kind of experiment: Antimicrobial activity against dacB::lox gene-deficient Pseudomonas aeruginosa PAO1 by broth microdilution method in presence of 5 mM NagZ inhibitor PUGNAc. Summed up:
as §3

The test system of experiment [16] is Pseudomonas aeruginosa. Nature of the experiment: Antimicrobial activity against ampD::lox gene-deficient Pseudomonas aeruginosa PAO1 by broth microdilution method in presence of 0.5 mM NagZ inhibitor PUGNAc. Summed up:
as §3

For experiment [17], the system named is Pseudomonas aeruginosa. As to the kind of experiment: Antimicrobial activity against ampD::lox gene-deficient Pseudomonas aeruginosa PAO1 harboring dacB gene by broth microdilution method in presence of 0.5 mM NagZ inhibitor PUGNAc. Summed up:
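MICs of ceftazidime, aztreonam and piperacillin determined by broth microdilution in cation-adjusted Mueller-Hinton broth, with 0.5 mM of the N-acetyl-β-glucosaminidase (NagZ) inhibitor PUGNAc added alongside the β-lactam and untreated controls run in parallel; all measurements performed in triplicate.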
In general terms: In broth dilution the organism is exposed to a series of concentrations in liquid medium.

Experiment [18] relates to Pseudomonas aeruginosa. Nature of the experiment: Antimicrobial activity against ampD::lox gene-deficient Pseudomonas aeruginosa PAO1 harboring dacB gene by broth microdilution method in presence of 5 mM NagZ inhibitor PUGNAc. A digest of the protocol: as §3
Experiment [19] has as its system Pseudomonas aeruginosa. Nature of the experiment: Antimicrobial activity against ampD::lox gene-deficient Pseudomonas aeruginosa PAO1 by broth microdilution method in presence of 5 mM NagZ inhibitor PUGNAc. A digest of the protocol:
as §3

In experiment [20] the test system is Pseudomonas aeruginosa. Nature of the experiment: Antimicrobial activity against dacB::lox gene-deficient Pseudomonas aeruginosa PAO1 by broth microdilution method. A digest of the protocol: as §3
In experiment [21] the test system is Pseudomonas aeruginosa. As to the kind of experiment: Antimicrobial activity against Pseudomonas aeruginosa PAO1 by broth microdilution method in presence of 0.5 mM NagZ inhibitor PUGNAc. A digest of the protocol: as §3
Experiment [22] concerns Pseudomonas aeruginosa. Nature of the experiment: Antimicrobial activity against ampD::lox gene-deficient Pseudomonas aeruginosa PAO1 harboring dacB gene by broth microdilution method. Summed up:
as §3

The subject of experiment [23] is Pseudomonas aeruginosa. As to the kind of experiment: Antimicrobial activity against Pseudomonas aeruginosa PAO1 by broth microdilution method. Summed up: as §3
In experiment [24] the test system is Pseudomonas aeruginosa. Nature of the experiment: Antimicrobial activity against ampD::lox gene-deficient Pseudomonas aeruginosa PAO1 by broth microdilution method. A digest of the protocol:
as §3

For experiment [25], the system named is Pseudomonas aeruginosa. As to the kind of experiment: Antimicrobial activity against dacB::lox gene-deficient Pseudomonas aeruginosa PAO1 by Etest method in presence of beta-lactamase inhibitor Tazobactam. A digest of the protocol: as §1
Experiment [26] relates to Pseudomonas aeruginosa. As to the kind of experiment: Antimicrobial activity against Pseudomonas aeruginosa PAO1 by Etest method in presence of beta-lactamase inhibitor Tazobactam. A digest of the protocol: as §1
Experiment [27] relates to Pseudomonas aeruginosa. Nature of the experiment: Antimicrobial activity against ampD::lox, ampDh2::lox and ampDh3::lox gene-deficient Pseudomonas aeruginosa PAO1 by Etest method in presence of beta-lactamase inhibitor Tazobactam. A digest of the protocol:
as §2

The subject of experiment [28] is Pseudomonas aeruginosa. Nature of the experiment: Antimicrobial activity against ampR::lox gene-deficient Pseudomonas aeruginosa PAO1 by Etest method in presence of beta-lactamase inhibitor Tazobactam. A digest of the protocol: as §1
In experiment [29] the test system is Pseudomonas aeruginosa. Nature of the experiment: Antimicrobial activity against nagZ::lox gene-deficient Pseudomonas aeruginosa PAO1 by Etest method in presence of beta-lactamase inhibitor Tazobactam. Summed up:
as §1

Experiment [30] relates to Pseudomonas aeruginosa. Nature of the experiment: Antimicrobial activity against dacB::lox and nagZ::lox gene-deficient Pseudomonas aeruginosa PAO1 by Etest method in presence of beta-lactamase inhibitor Tazobactam. Summed up: (§4)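 MICs on Mueller-Hinton agar by Etest strips (piperacillin-tazobactam among the agents tested), per manufacturer's instructions.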
Experiment [31] deals with Pseudomonas aeruginosa. Nature of the experiment: Antimicrobial activity against ampD::lox and nagZ::lox gene-deficient Pseudomonas aeruginosa PAO1 harboring dacB gene by Etest method in presence of beta-lactamase inhibitor Tazobactam. Summed up:
as §1

In experiment [32] the test system is Pseudomonas aeruginosa. As to the kind of experiment: Antimicrobial activity against ampD::lox and nagZ::lox gene-deficient Pseudomonas aeruginosa PAO1 by Etest method in presence of beta-lactamase inhibitor Tazobactam. A digest of the protocol:
as §4

In experiment [33] the test system is Pseudomonas aeruginosa. Nature of the experiment: Antimicrobial activity against ampD::lox gene-deficient Pseudomonas aeruginosa PAO1 by Etest method in presence of beta-lactamase inhibitor Tazobactam. Summed up: as §1
Experiment [34] has as its system Pseudomonas aeruginosa. As to the kind of experiment: Antimicrobial activity against ampC::lox gene-deficient Pseudomonas aeruginosa PAO1 by Etest method in presence of beta-lactamase inhibitor Tazobactam. Summed up:
as §1

For experiment [35], the system named is Pseudomonas aeruginosa. As to the kind of experiment: Antimicrobial activity against ampD::lox, ampDh2::lox,ampDh3::lox and nagZ::lox gene-deficient Pseudomonas aeruginosa PAO1 by Etest method in presence of beta-lactamase inhibitor Tazobactam. Summed up:
as §4

Converted amounts (≈) assume the structure as drawn.

By MIC is commonly meant the lowest concentration found to suppress growth. For `C[C@@H](O)[C@H]1C(=O)N2C(C(=O)O)=C(S[C@@H]3CN[C@H](C(=O)N(C)C)C3)[C@H](C)[C@H]12` [MEROPENEM], the minimal inhibitory concentration (MIC) is 0.25 µg/mL (≈ 0.652 µM) against Pseudomonas aeruginosa [1]; 0.5 µg/mL (≈ 1.3 µM) in the experiment with Pseudomonas aeruginosa [2]; 0.38 µg/mL (≈ 0.991 µM) in the experiment on Pseudomonas aeruginosa [3]; 0.38 µg/mL (≈ 0.991 µM) with Pseudomonas aeruginosa [4]; 1 µg/mL (≈ 2.61 µM) against Pseudomonas aeruginosa [5]; 1 µg/mL (≈ 2.61 µM) in the experiment with Pseudomonas aeruginosa [6]. For the same molecule, the MIC amounted to 0.5 µg/mL (≈ 1.3 µM) with Pseudomonas aeruginosa [7]; 0.25 µg/mL (≈ 0.652 µM) against Pseudomonas aeruginosa [8]; 1 µg/mL (≈ 2.61 µM) with Pseudomonas aeruginosa [9]; 0.5 µg/mL (≈ 1.3 µM) against Pseudomonas aeruginosa [10]; 0.38 µg/mL (≈ 0.991 µM) in the experiment on Pseudomonas aeruginosa [11]; 1.5 µg/mL (≈ 3.91 µM) against Pseudomonas aeruginosa [12].

Regarding `C[C@H]1[C@H](NC(=O)/C(=N\OC(C)(C)C(=O)O)c2csc(N)n2)C(=O)N1S(=O)(=O)O` [AZTREONAM], the MIC is 3 µg/mL in the experiment on Pseudomonas aeruginosa [13]; 4 µg/mL (≈ 9.19 µM) in the experiment with Pseudomonas aeruginosa [1]; 4 µg/mL with Pseudomonas aeruginosa [14]; 3 µg/mL with Pseudomonas aeruginosa [15]; 3 µg/mL with Pseudomonas aeruginosa [16]; 8 µg/mL (≈ 18.4 µM) in the experiment on Pseudomonas aeruginosa [5]. Further, the MIC came to 32 µg/mL in the experiment with Pseudomonas aeruginosa [17]; 12 µg/mL (≈ 27.6 µM) in the experiment with Pseudomonas aeruginosa [6]; 24 µg/mL (≈ 55.1 µM) in the experiment with Pseudomonas aeruginosa [7]; 2 µg/mL (≈ 4.59 µM) against Pseudomonas aeruginosa [8]; 32 µg/mL (≈ 73.5 µM) against Pseudomonas aeruginosa [9]; 24 µg/mL in the experiment on Pseudomonas aeruginosa [18]. The minimal inhibitory concentration (MIC) came to 3 µg/mL in the experiment on Pseudomonas aeruginosa [19]; 12 µg/mL (≈ 27.6 µM) in the experiment with Pseudomonas aeruginosa [20]; 4 µg/mL (≈ 9.19 µM) in the experiment on Pseudomonas aeruginosa [11]; 3 µg/mL in the experiment on Pseudomonas aeruginosa [21]; 32 µg/mL (≈ 73.5 µM) against Pseudomonas aeruginosa [22]; 64 µg/mL (≈ 147 µM) in the experiment on Pseudomonas aeruginosa [12]. Moreover, the values for the MIC against Pseudomonas aeruginosa [23] and with Pseudomonas aeruginosa [24] were 3 µg/mL (≈ 6.89 µM) and 6 µg/mL (≈ 13.8 µM), respectively.

For `CCN1CCN(C(=O)N[C@@H](C(=O)N[C@@H]2C(=O)N3[C@@H]2SC(C)(C)[C@@H]3C(=O)O)c2ccccc2)C(=O)C1=O` [PIPERACILLIN], the minimal inhibitory concentration (MIC) with Pseudomonas aeruginosa [13] worked out at 4 µg/mL; in the experiment with Pseudomonas aeruginosa [14], 32 µg/mL; in the experiment with Pseudomonas aeruginosa [15] it was 24 µg/mL; in the experiment with Pseudomonas aeruginosa [16], 24 µg/mL; in the experiment on Pseudomonas aeruginosa [17], 256 µg/mL; in the experiment with Pseudomonas aeruginosa [25], 64 µg/mL. The MIC was 2 µg/mL in the experiment on Pseudomonas aeruginosa [26]; 256 µg/mL in the experiment on Pseudomonas aeruginosa [18]; above 256 µg/mL in the experiment on Pseudomonas aeruginosa [27]; 24 µg/mL with Pseudomonas aeruginosa [19]; 64 µg/mL (≈ 124 µM) in the experiment with Pseudomonas aeruginosa [20]; 4 µg/mL in the experiment on Pseudomonas aeruginosa [28]. Further, the minimum inhibitory concentration (MIC) in the experiment on Pseudomonas aeruginosa [29] is 2 µg/mL; with Pseudomonas aeruginosa [21], 4 µg/mL; against Pseudomonas aeruginosa [22], 384 µg/mL (≈ 742 µM); against Pseudomonas aeruginosa [23], 4 µg/mL (≈ 7.73 µM); with Pseudomonas aeruginosa [24], 48 µg/mL (≈ 92.7 µM); in the experiment on Pseudomonas aeruginosa [30], 3 µg/mL. Besides, the MIC worked out at 16 µg/mL with Pseudomonas aeruginosa [31]; 3 µg/mL in the experiment with Pseudomonas aeruginosa [32]; 32 µg/mL with Pseudomonas aeruginosa [33]; 2 µg/mL in the experiment with Pseudomonas aeruginosa [34]; 8 µg/mL in the experiment on Pseudomonas aeruginosa [35].
